Molecules are shown by their SMILES. Active and inactive are the calls of the source. No cut-off for these calls is given here.

Data set [1] addresses T1, Gamma-secretase (Homo sapiens) (UniProt Q96BI3+Q9NZ42+Q8WW43+P49768+Q92542+P49810). Nature of the data set: Inhibition of human gamma-secretase assessed as inhibition of amyloid beta 40 production using recombinant APP C100FLAG as substrate at 100 uM after 4 hrs by ELISA relative to control. The format is protein-complex assay. The gist of the method:
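Purified human γ-secretase complex incubated with recombinant C100 FLAG substrate in 0.2% CHAPSO/HEPES, pH 7.5. Compound added from DMSO stock to a final 100 μM with 1% final DMSO. Reaction run 4 h at 37°C and stopped with 0.5% SDS. Aβ40 quantified by specific ELISA and expressed as percent inhibition versus DMSO control.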

In data set [2] the target is T1, Gamma-secretase (Homo sapiens). The data set is described as follows: Inhibition of human gamma-secretase assessed as inhibition of notch1 processing at 100 uM using N100Flag as substrate by western blot analysis. The format is protein-complex assay. On the technique in general: A western blot detects proteins with antibodies after separation by electrophoresis.

The nature of data set [3]: Metabolic stability of the compound in rat liver microsomes assessed as parent compound remaining after 60 mins. Type of data set: ADME. To be noted: read-out: Stability. Background: Liver microsomes are vesicles of endoplasmic reticulum, rich in cytochrome P450 enzymes.
Data set [4] can be described thus: Lipophilicity, logD of the compound. The format is physicochemical. To be noted: octanol/water.
The next data set deals with Gamma-secretase. Nature of the data set: Inhibition of gamma-secretase (unknown origin) assessed as inhibition of amyloid beta 42 production by cell-based assay. Also noted: species or system Homo sapiens.
A short description of data set [5]: Permeability of the compound from apical to basolateral side. To be noted: not told; read-out: permeability. The format is ADME.
Data set [6] can be described thus: Metabolic stability of the compound in human liver microsomes assessed as parent compound remaining after 60 mins. Type of data set: ADME. To be noted: read-out: Stability.
Data set [7] can be described thus: Protein binding in human plasma. Type of data set: ADME, cell-free. To be noted: read-out: PPB (converted).
For data set [8], the target named is T1, Gamma-secretase (Homo sapiens). Nature of the data set: Inhibition of gamma-secretase (unknown origin) assessed as inhibition of amyloid beta 42 production at 100 uM by cell-based assay.

As to `Cn1c(=O)c(-c2ccc(Cl)cc2)cc2cnc(N3CCN(c4ccc(F)cc4)CC3)nc21`, the inhibition in data set [1] was 0%.

In the case of `Cn1c(=O)c(-c2c(Cl)cccc2Cl)cc2cnc(N3CCN(CC4CCCO4)CC3)nc21` (configuration not stated), in [1], the inhibition came out at 0%.

With `Cn1c(=O)ccc2cnc(N3CCN(c4ccc(F)cc4)CC3)nc21`, the inhibition in data set [1] came to 0%.

Regarding `CC(C)N(Cc1cc(F)cc(F)c1)c1ncc2cc(-c3c(Cl)cccc3Cl)c(=O)n(C)c2n1`, the inhibition in data set [1] was 73%. For the same compound, the inhibition entry in data set [2] was “Active”.

As to `Cn1c(=O)c(-c2c(Cl)cccc2Cl)cc2cnc(N3CCN(c4ccc(F)cc4)CC3)nc21`, the remaining at 1 h is 72% in data set [3] and 74% in [6]. Besides, the logD in data set [4] was above 4. On Gamma-secretase, the IC50 came to 2.7 µM. In data set [5], the Papp A→B came to 0.1 ×10⁻⁶ cm/s. The inhibition in [1] amounted to 68%. Moreover, in data set [2], the inhibition result is “inactive”. Besides, the fraction unbound in [7] was 0.011.

Turning to `CC(C)N(Cc1ccccc1)c1ncc2cc(-c3c(Cl)cccc3Cl)c(=O)n(C)c2n1`, the remaining at 1 h in data set [3] is 4%; in [6] it was 72%. This compound also showed a log distribution coefficient (logD) in [4] above 4. The Papp A→B in [5] came to 2.3 ×10⁻⁶ cm/s. The inhibition in [1] is 90%. The inhibition entry in [2] is “inactive”. Further, the fraction unbound in [7] was 0.057.

Turning to `Cn1c(=O)c(-c2c(Cl)cccc2Cl)cc2cnc(N3CCN(c4ncccn4)CC3)nc21`, the inhibition in [1] is 0%.

Consider `Cn1c(=O)c(-c2c(Cl)cccc2Cl)cc2cnc(NCc3ccccn3)nc21`, for which the inhibition in data set [1] came out at 59%. Besides, in [2], the inhibition result is “inactive”.

On to `CSc1cccc(Nc2ncc3cc(-c4c(Cl)cccc4Cl)c(=O)n(C)c3n2)c1`, for which, in data set [1], the inhibition came out at 0%. The inhibition result in [2] was “inactive”.

With `CC(C)Nc1ncc2cc(-c3c(Cl)cccc3Cl)c(=O)n(C)c2n1`, the inhibition in data set [1] worked out at 0%. Further, the inhibition result in data set [2] was “inactive”.

For `Cn1c(=O)c(-c2ccc(C(C)(C)C)cc2)cc2cnc(N3CCN(c4ccc(F)cc4)CC3)nc21`, the inhibition in [1] was 2%.

For `COc1ccc(Nc2ncc3cc(-c4c(Cl)cccc4Cl)c(=O)n(C)c3n2)cc1`, the inhibition in data set [1] came to 47%. Moreover, the inhibition entry in data set [2] is “inactive”.

As for `Cn1c(=O)c(-c2c(Cl)cccc2Cl)cc2cnc(Nc3ccc(C(F)(F)F)cc3)nc21`, in data set [1], the inhibition amounted to 12%.

On to `CCCCCCNc1ncc2cc(-c3c(Cl)cccc3Cl)c(=O)n(C)c2n1`, for which the inhibition in data set [1] was 53%. The inhibition entry in data set [2] is “Active”.

Regarding `Cn1c(=O)c(-c2c(Cl)cccc2Cl)cc2cnc(N3CCN(c4ccccn4)CC3)nc21`, the inhibition in data set [1] was 0%.

`Cn1c(=O)c(-c2ccccc2)cc2cnc(N3CCN(c4ccc(F)cc4)CC3)nc21`: the inhibition in data set [1] is 14%. Besides, the inhibition entry in [2] is “Active”.

`Cn1c(=O)c(-c2c(F)cccc2F)cc2cnc(N3CCN(c4ccc(F)cc4)CC3)nc21`: the inhibition in [1] is 20%. Further, the inhibition result in data set [2] is “Active”.

In the case of `Cn1c(=O)c(-c2c(Cl)cccc2Cl)cc2cnc(NCc3ccccc3)nc21`, the inhibition in [1] turned out to be 0%.

As to `CSc1ccc(Nc2ncc3cc(-c4c(Cl)cccc4Cl)c(=O)n(C)c3n2)cc1`, the 50% inhibitory concentration (IC50) at Gamma-secretase amounted to 26 µM. Also, the inhibition in [1] came out at 47%. For the same compound, in data set [2], the inhibition entry is “inactive”.

For `CC(C)N(Cc1ccc(Cl)c(Cl)c1)c1ncc2cc(-c3c(Cl)cccc3Cl)c(=O)n(C)c2n1`, the inhibition in data set [1] turned out to be 50%. Moreover, the inhibition entry in data set [2] was “inactive”.

In the case of `Cn1c(=O)c(-c2c(Cl)cccc2Cl)cc2cnc(Nc3ccccc3)nc21`, the inhibition in [1] is 26%.

With `CN1CCN(c2ncc3cc(-c4c(Cl)cccc4Cl)c(=O)n(C)c3n2)CC1`, the inhibition stood at 7% in [8] and 0% in data set [1]. Besides, the inhibition result in data set [2] was “inactive”.

As to `Cn1c(=O)c(-c2c(Cl)cccc2Cl)cc2cnc(N3CCN(Oc4cccnc4)CC3)nc21`, the inhibition in data set [8] and in data set [1] was 0% in each case.

Regarding `CN(CCc1ccccc1)c1ncc2cc(-c3c(Cl)cccc3Cl)c(=O)n(C)c2n1`, the inhibition in [1] was 48%. Further, the inhibition result in [2] was “inactive”.

As usually defined, the inhibition is the drop in the measured response relative to a control, in per cent. For orientation: logD means lipophilicity at a set pH, counting ionised and neutral species. A low value points to lower lipophilicity. For orientation: IC50 means the point on the concentration scale where inhibition reaches its midpoint.

The values above are taken from ChEMBL document CHEMBL3797067, “Part 3: Notch-sparing γ-secretase inhibitors: SAR studies of 2-substituted aminopyridopyrimidinones” (Bioorg Med Chem Lett, 2016).
